Here are results for four compounds from ChEMBL document CHEMBL1126247, “Iodoaminopotentidine and related compounds: a new class of ligands with high affinity and selectivity for the histamine H2 receptor” (J Med Chem, 1992).

The nature of assay [1]: Inhibition of the positive chronotropic response (H2-antagonism) of guinea pig right atrium relative to cimetidine. The class given is functional, Cavia porcellus, Cardiac atrium.
Assay [2] has as its target Histamine H2 receptor (Cavia porcellus) (UniProt P47747). The assay can be described thus: Histamine H2 receptor antagonistic activity at a concentration of 30 uM on the isolated guinea pig right atrium. It counts as functional, tissue-based. The conditions noted are these: Cardiac atrium.
Assay [3] shares this target. The assay can be described thus: Histamine H2 receptor antagonistic activity at concentrations of 0.1,0.3 and 1 uM on the isolated guinea pig right atrium. The class given is functional, tissue-based. Particulars: Cardiac atrium.
For assay [4], the target named is Histamine H1 receptor (Cavia porcellus, UniProt P31389). The assay can be described thus: Histamine H1 receptor antagonistic activity on the isolated guinea pig ileum determined by Schild plot. It counts as functional, tissue-based. Particulars: read-out: pA2 (converted). In short, it runs like this: (§1)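 Whole proximal guinea pig ileum segments in Tyrode's solution gassed with 95% O2/5% CO2, isotonic recording at 10 mN load. Cumulative histamine (0.01-3 μM) curves. Antagonist applied 10 min before the curve. pK_B from concentration ratio, or pA2 by Schild plot.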

For assay [5], the target named is Histamine H2 receptor (Cavia porcellus, UniProt P47747). The assay can be described thus: Inhibition of [125I]APT binding to H2 receptors in guinea pig cerebral membranes. The class given is cell membranes. In short, it runs like this: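 Striatal membranes from male Hartley guinea pigs (200-300 g) in 50 mM sodium/potassium phosphate, pH 7.5, with 0.1% gelatin. Stopped with cold buffer containing 0.1% BSA, then filtered on polyethylenimine-treated glass-fiber filters and γ-counted. Azido compounds handled under dim light.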

Assay [6] addresses Histamine H2 receptor (Cavia porcellus) (UniProt P47747). The assay can be described thus: Histamine H2 receptor antagonism at a concentration of 1 umolar on the isolated guinea pig right atrium. Particulars: Cardiac atrium. The class given is functional, tissue-based.
Assay [7] has the same target. Put plainly: Potency to inhibit the positive chronotropic response (H2-antagonism) of guinea pig right atrium relative to cimetidine. Particulars: Cardiac atrium. The class given is functional, tissue-based.
For assay [8], the target named is Histamine H1 receptor (Cavia porcellus) (UniProt P31389). The assay can be described thus: Histamine H1 receptor antagonistic activity on the isolated guinea pig ileum determined by Schild plot.
Target sequence in this assay (P31389 whole entry, looked up): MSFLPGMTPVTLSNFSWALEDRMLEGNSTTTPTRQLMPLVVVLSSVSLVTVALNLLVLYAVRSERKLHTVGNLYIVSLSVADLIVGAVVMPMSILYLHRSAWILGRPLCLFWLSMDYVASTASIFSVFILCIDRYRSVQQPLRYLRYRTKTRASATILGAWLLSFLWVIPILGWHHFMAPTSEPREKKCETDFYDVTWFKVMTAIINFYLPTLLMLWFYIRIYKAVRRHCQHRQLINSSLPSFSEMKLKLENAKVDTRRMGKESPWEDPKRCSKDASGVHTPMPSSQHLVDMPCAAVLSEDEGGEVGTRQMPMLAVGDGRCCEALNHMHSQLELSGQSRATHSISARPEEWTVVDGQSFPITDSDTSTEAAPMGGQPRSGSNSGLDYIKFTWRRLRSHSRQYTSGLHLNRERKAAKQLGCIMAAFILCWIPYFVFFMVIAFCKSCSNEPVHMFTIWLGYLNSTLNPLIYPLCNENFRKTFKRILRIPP
Assay [9] deals with Muscarinic acetylcholine receptor M3 (Cavia porcellus) (UniProt Q8VH26). Put plainly: Muscarinic acetylcholine receptor M3 antagonistic activity at concentrations of 10 and 30 uM on the isolated guinea pig iluem. The class given is functional. Put shortly: (§2)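 Guinea pig proximal ileum, isotonic recording under a 10 mN load in gassed Tyrode's solution. Cumulative carbachol (3-300 nM) curves as reference agonist. Antagonist incubated 10 min. pK_B calculated from concentration ratio, or pA2 by Schild plot.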

In assay [10] the target is Histamine H2 receptor (Cavia porcellus) (UniProt P47747). The assay can be described thus: Histamine H2 receptor antagonistic activity on the isolated guinea pig right atrium determined by Schild plot. The class given is functional, tissue-based. The conditions noted are these: Cardiac atrium.
Assay [11] addresses Beta-1 adrenergic receptor (Cavia porcellus) (UniProt B0FL73). The assay can be described thus: Beta-1 Adrenergic receptor antagonistic activity at concentrations of 10 and 30 uM on the isolated guinea pig right atrium. Particulars: Cardiac atrium. It counts as functional, tissue-based. In short, it runs like this:
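Spontaneously beating guinea pig right atrium, isometric recording of chronotropic response. Cumulative isoprenaline (0.1-30 nM) curves as reference agonist. Incubation handled as in the H2 protocol. pK_B = -log[antagonist] + log(concentration ratio - 1).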

The target in assay [12] is Adrenergic receptor alpha-1 (Rattus norvegicus) (UniProt P15823+P23944+P43140). The assay can be described thus: Alpha-1 adrenergic receptor antagonistic activity at concentrations of 3,10,30and 100 uM on the rat aorta. The class given is functional. In short, it runs like this: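 Endothelium-denuded thoracic aortic rings from the same rats, mounted isometrically, resting force 20 mN. Equilibration 140 min with two primings of 0.1 μM (R)-phenylephrine. Cumulative (R)-phenylephrine (0.003-10 μM) curves recorded with 1 μM (±)-propranolol present.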

Assay [13] has as its target Histamine H2 receptor (Cavia porcellus) (UniProt P47747). Put plainly: Inhibition of the positive chronotropic response (histamine H2 receptor antagonism) of guinea pig right atrium relative to cimetidine. The class given is functional, tissue-based. The conditions noted are these: Cardiac atrium.
The target is the same in assay [14]. The assay can be described thus: Histamine H2 receptor antagonistic activity at concentrations of 0.3,1 and 3 uM on the isolated guinea pig right atrium. It counts as functional, tissue-based. The conditions noted are these: Cardiac atrium.
The target of assay [15] is Histamine H1 receptor (Cavia porcellus) (UniProt P31389). The assay can be described thus: Histamine H1 receptor antagonistic activity at concentrations of 3 and 10 uM on the isolated guinea pig iluem. The class given is functional. In short, it runs like this: as §1
Target sequence in this assay (P31389 whole entry): as the sequence (P31389 whole entry, looked up) above
The target in assay [16] is Serotonin 2 (5-HT2) receptor (Rattus norvegicus) (UniProt P30994+P08909+P14842). The assay can be described thus: 5-hydroxytryptamine 2 receptor antagonistic activity at concentrations of3,10 and 30 uM on the rat tail artery. The class given is functional, tissue-based. Put shortly: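 Endothelium-denuded ventral tail artery segments from male Wistar rats (280-350 g), resting force 5 mN, 120 min equilibration with one 1 μM 5-HT priming. Two to three cumulative 5-HT (0.01-10 μM) curves per preparation.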

Assay [17] concerns the target Muscarinic acetylcholine receptor M3 (Cavia porcellus) (UniProt Q8VH26). The assay can be described thus: muscarinic acetylcholine receptor M3 antagonistic activity at concentrations of 3 and 10 uM on the isolated guinea pig iluem. It counts as functional. In short, it runs like this: as §2
In assay [18] the target is Histamine H2 receptor (Cavia porcellus) (UniProt P47747). Particulars: Cardiac atrium, 10 uM.

Histamine H2 receptor (Cavia porcellus), sequence (P47747 whole entry): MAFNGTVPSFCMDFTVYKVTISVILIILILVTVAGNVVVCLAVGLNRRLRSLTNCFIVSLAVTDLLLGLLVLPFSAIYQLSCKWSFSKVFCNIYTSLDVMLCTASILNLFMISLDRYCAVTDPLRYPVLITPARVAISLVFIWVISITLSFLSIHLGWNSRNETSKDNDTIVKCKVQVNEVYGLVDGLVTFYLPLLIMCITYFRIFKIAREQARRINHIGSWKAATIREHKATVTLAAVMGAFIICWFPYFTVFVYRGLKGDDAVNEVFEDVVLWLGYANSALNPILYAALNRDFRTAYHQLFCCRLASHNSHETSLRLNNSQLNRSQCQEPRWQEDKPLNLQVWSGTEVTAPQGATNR
Muscarinic acetylcholine receptor M3 (Cavia porcellus), sequence (Q8VH26 1-587): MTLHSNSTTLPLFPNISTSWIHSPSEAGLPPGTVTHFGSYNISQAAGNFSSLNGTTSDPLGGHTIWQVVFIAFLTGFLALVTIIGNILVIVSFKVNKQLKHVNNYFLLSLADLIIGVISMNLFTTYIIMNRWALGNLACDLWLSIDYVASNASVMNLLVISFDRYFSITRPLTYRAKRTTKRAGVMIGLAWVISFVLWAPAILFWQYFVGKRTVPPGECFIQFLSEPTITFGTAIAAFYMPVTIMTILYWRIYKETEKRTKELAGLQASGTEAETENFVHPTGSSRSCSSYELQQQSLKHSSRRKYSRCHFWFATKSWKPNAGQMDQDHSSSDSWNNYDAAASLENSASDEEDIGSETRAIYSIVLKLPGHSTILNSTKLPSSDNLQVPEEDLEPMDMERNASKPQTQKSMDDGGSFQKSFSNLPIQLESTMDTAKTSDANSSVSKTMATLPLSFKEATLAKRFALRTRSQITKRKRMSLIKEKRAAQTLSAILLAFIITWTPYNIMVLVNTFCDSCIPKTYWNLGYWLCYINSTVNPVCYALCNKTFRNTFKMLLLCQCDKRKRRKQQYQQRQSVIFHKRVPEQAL
Histamine H2 receptor, sequence (P47747 whole entry): as the sequence (P47747 whole entry) above
Beta-1 adrenergic receptor (Cavia porcellus), sequence (B0FL73 1-467): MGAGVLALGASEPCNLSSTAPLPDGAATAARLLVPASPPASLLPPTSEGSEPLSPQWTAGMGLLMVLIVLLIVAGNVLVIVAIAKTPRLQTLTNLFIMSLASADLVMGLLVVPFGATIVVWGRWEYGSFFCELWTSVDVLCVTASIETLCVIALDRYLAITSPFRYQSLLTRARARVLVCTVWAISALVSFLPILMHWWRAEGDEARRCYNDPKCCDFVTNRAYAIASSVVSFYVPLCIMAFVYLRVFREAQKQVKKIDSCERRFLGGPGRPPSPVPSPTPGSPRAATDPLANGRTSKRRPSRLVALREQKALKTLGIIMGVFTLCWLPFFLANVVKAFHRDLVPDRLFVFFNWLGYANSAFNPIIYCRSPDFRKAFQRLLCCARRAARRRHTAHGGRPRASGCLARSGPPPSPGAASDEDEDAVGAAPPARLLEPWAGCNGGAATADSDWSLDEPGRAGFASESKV
Serotonin 2 (5-HT2) receptor (Rattus norvegicus), sequence (P08909 whole entry, looked up): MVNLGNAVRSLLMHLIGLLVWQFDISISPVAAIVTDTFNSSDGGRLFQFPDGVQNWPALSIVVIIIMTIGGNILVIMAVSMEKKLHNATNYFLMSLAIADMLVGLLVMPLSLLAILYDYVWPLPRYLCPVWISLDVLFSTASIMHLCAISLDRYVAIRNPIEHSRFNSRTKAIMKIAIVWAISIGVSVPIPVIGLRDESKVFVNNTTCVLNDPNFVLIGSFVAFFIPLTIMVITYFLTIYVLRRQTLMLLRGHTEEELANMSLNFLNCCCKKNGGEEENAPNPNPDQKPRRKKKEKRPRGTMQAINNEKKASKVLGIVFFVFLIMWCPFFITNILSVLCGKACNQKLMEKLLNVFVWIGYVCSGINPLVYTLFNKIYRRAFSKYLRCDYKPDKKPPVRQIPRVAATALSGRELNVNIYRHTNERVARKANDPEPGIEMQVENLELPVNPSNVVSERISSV
Serotonin 2 (5-HT2) receptor (Rattus norvegicus), sequence (P14842 whole entry, looked up): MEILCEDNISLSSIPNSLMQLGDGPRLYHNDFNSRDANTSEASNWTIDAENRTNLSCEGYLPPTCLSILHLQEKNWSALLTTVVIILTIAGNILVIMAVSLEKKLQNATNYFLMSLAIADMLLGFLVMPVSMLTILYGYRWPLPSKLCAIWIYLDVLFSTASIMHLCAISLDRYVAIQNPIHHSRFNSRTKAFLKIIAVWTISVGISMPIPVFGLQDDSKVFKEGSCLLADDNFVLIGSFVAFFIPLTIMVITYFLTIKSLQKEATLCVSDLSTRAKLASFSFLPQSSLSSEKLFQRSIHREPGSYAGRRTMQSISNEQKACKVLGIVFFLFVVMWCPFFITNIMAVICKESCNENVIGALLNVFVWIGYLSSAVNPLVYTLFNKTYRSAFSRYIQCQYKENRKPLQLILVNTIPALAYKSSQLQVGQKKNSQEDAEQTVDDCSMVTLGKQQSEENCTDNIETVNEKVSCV
Serotonin 2 (5-HT2) receptor (Rattus norvegicus), sequence (P30994 whole entry, looked up): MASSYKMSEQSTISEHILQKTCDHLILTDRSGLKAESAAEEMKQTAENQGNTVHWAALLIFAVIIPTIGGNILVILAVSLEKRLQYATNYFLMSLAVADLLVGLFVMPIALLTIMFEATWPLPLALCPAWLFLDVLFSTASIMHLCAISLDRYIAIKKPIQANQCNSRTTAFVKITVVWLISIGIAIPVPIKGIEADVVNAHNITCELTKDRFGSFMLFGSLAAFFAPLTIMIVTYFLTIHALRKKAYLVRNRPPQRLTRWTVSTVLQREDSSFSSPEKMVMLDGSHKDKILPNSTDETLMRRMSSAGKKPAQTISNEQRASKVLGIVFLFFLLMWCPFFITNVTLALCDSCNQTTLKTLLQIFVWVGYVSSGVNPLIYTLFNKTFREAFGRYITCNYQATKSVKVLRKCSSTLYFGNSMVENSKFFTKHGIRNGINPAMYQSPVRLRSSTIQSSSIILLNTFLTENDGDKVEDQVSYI
Histamine H1 receptor, sequence (P31389 whole entry): as the sequence (P31389 whole entry, looked up) above

`N#CN/C(=N\CCCOc1cccc(CN2CCCCC2)c1)N1CCN(C(=O)c2ccccc2)CC1` came in with a Relative potency in [1] of 6%. The compound further gave a pKB in assay [2] of 5.16.
With `N#CN/C(=N\CCNC(=O)c1ccc(N)cc1)NCCCOc1cccc(CN2CCCCC2)c1` [AMINOPOTENTIDINE], the negative logarithm of the KB (pKB) in assay [3] turned out to be 7.28; in [6], 7.22; in assay [9], 5.16. For the same compound, the Kb in assay [4] is 26.9 µM. Further, the Ki in assay [5] was 0.00977 µM. This compound also displayed a Relative potency in assay [7] of 660%. The values for the Slope in [8] and in assay [10] were 0.88 and 1.09, respectively.
Turning to `N#CN/C(=N\CCNC(=O)c1ccc(N=[N+]=[N-])c(I)c1)NCCCOc1cccc(CN2CCCCC2)c1`, the negative-log KB (pKB) in assay [11] was determined as 5.12; in assay [12] it was 6.17; in assay [14], 6.98; in [15], 5.62; in assay [16], 6.05; in assay [17] it was 5.48. For the same compound, in assay [13], the Relative potency stood at 257%. This compound also returned a Slope in assay [10] of 1.2.
In [1], `N#CN/C(=N\CCN)NCCCOc1cccc(CN2CCCCC2)c1` yielded a Relative potency of 36%. In [18], this compound yielded a pKB of 5.95.

One may read the pKB as −log10 of the KB, conventionally taken in molar units. For orientation: Ki means a measure of affinity in units of concentration, obtained from inhibition or displacement.
